Results published in ChEMBL document CHEMBL4330070, “Design and synthesis of novel pyrimidine derivatives as potent antitubercular agents” (Eur J Med Chem, 2019).
Activity calls are given as the source filed them. No cut-off for these calls is given here.

Key:
[1] = system: Mycobacterium tuberculosis; assay: Antimicrobial activity against autoluminescent Mycobacterium tuberculosis H37Ra infected in BALB/c mouse assessed as reduction in bacterial burden in lung at 300 mg/kg administered daily via gavage for 5 days and measured on day 6 by luminometric method; type: functional
Procedure, shortened: (§1)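 Mice grouped by similar RLU, four per group. Dosed by gavage daily from day 0 to day 5 in 0.5% CMC-Na, with vehicle, RIF 10 mg/kg and PZA 150 mg/kg controls. Lung or spleen burden read as log10 RLU, mean ± SD.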

[2] = system: Mycobacterium tuberculosis; assay: Antimicrobial activity against autoluminescent Mycobacterium tuberculosis H37Ra infected in BALB/c mouse assessed as reduction in bacterial burden in spleen at 300 mg/kg administered daily via gavage for 5 days and measured on day 6 by luminometric method; type: functional, organism-based; procedure, shortened: as §1
[3] = Toxicity in Balb/c mouse infected with Mycobacterium tuberculosis H37Ra assessed as mouse death at 300 mg/kg administered daily via gavage for 5 days; type: organism-based; conditions: in vivo, po, 120 h
Procedure, shortened: (§2)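 Female BALB/c mice aged 4-5 weeks infected by tail vein with autoluminescent H37Ra, four per group. Gavage daily from day 0 to day 5 in 0.5% CMC-Na vehicle. Deaths recorded over the 6-day treatment period and reported as percent survival.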

[4] = system: Mycobacterium tuberculosis; assay: Synergistic antimicrobial activity against autoluminescent Mycobacterium tuberculosis H37Ra assessed as test compound concentration causing ratio of drug treated RLU/untreated RLU less than 10% by measuring FICI at 0.0625 to 2 times MIC after 7 days in presence of sulfamethoxazole by luminometric method; type: functional
Procedure, shortened: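 Exponential-phase UAIRa in 7H9 without Tween 80 at 10,000-50,000 RLU/mL. Compound at 2-fold dilutions from 2×MIC to MIC/16, each combined with sulfamethoxazole at 16, 8, 4 or 2 µg/mL, with a 2% DMSO control. RLU read after 7 days at 37 °C. MIC taken as RLU drug/DMSO below 10%. FICI is the sum of MIC in combination over MIC alone for each drug.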

[5] = system: Mycobacterium tuberculosis; assay: Antimicrobial activity against autoluminescent Mycobacterium tuberculosis H37Ra assessed as test compound concentration causing ratio of drug treated RLU/untreated RLU less than 10% measured every day up to 6 days by luminometric method; type: functional; conditions: 144 h
Procedure, shortened: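 Autoluminescent marker-free H37Ra (UAIRa) grown in 7H9 with OADC and 0.05% Tween 80 until RLU exceeded 5 million/mL, then diluted to 10,000-50,000 RLU/mL in 7H9 without Tween 80. Compounds tested as 2-fold dilutions from 100 to 0.625 µg/mL, with DMSO 2% and rifampicin 1 µg/mL controls. RLU read daily to day 6. MIC is the lowest concentration giving RLU drug/DMSO below 10%.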

[6] = Toxicity in Balb/c mouse infected with Mycobacterium tuberculosis H37Ra assessed as mouse death at 200 mg/kg administered daily via gavage for 5 days; type: organism-based; conditions: in vivo, po, 120 h; procedure, shortened: as §2
[7] = system: Mycobacterium tuberculosis; assay: Antimicrobial activity against autoluminescent Mycobacterium tuberculosis H37Ra infected in BALB/c mouse assessed as reduction in bacterial burden in spleen at 200 mg/kg administered daily via gavage for 5 days and measured on day 6 by luminometric method; type: functional, organism-based; procedure, shortened: as §1
[8] = system: Mycobacterium tuberculosis; assay: Antimicrobial activity against autoluminescent Mycobacterium tuberculosis H37Ra infected in BALB/c mouse assessed as reduction in bacterial burden in lung at 200 mg/kg administered daily via gavage for 5 days and measured on day 6 by luminometric method; type: functional, organism-based; procedure, shortened: as §1
[9] = system: Mycobacterium tuberculosis; assay: Antimicrobial activity against autoluminescent Mycobacterium tuberculosis H37Ra infected in BALB/c mouse assessed as reduction in bacterial burden in spleen at 100 to 300 mg/kg administered daily via gavage for 5 days and measured on day 6 by luminometric method; type: functional; procedure, shortened: as §1
[10] = system: Mycobacterium tuberculosis; assay: Antimicrobial activity against autoluminescent Mycobacterium tuberculosis H37Ra infected in BALB/c mouse assessed as reduction in bacterial burden in lung at 100 to 300 mg/kg administered daily via gavage for 5 days and measured on day 6 by luminometric method; type: functional; procedure, shortened: as §1
[11] = Toxicity in Balb/c mouse infected with Mycobacterium tuberculosis H37Ra assessed as mouse death at 100 mg/kg administered daily via gavage for 5 days; type: organism-based; conditions: in vivo, po, 120 h; procedure, shortened: as §2

Compound | MIC [5] [µM] | further results
Cc1cc(Nc2ncc(Cl)c(Nc3ccccc3S(=O)(=O)C(C)C)n2)c(OC(C)C)cc1C1CCNCC1 [CERITINIB] | 9 | Activity [1]: 1 log10RLU; Activity [2]: inactive; Activity [3]: Toxic; fractional inhibitory concentration index (FICI) [4]: 0.74
CC(C)S(=O)(=O)c1ccccc1Nc1nc(NCCc2ccc(Br)cc2)ncc1Cl | > 150 | –
COc1ccc(Nc2ncc(Cl)c(Nc3ccccc3S(=O)(=O)C(C)C)n2)cc1 | > 200 | –
Cc1cc(Nc2ncc(Cl)c(Nc3ccccc3S(=O)(=O)C(C)C)n2)c(OC(C)C)cc1N1CCOCC1 | > 150 | –
CC(C)S(=O)(=O)c1ccccc1Nc1nc(Nc2ccccc2O)ncc1Cl | > 200 | –
Cc1cc(Nc2ncc(Cl)c(NCc3ccccc3)n2)c(OC(C)C)cc1C1CCNCC1 | 10 | –
Cc1cc(Nc2ncc(Cl)c(Nc3ccc(O)cc3)n2)c(OC(C)C)cc1C1CCNCC1 | 10 | –
COc1ccc(Nc2nc(Nc3cc(C)c(C4CCNCC4)cc3OC(C)C)ncc2Cl)cc1Br | 9 | –
Cc1cc(Nc2ncc(Cl)c(NC34CC5CC(CC(C5)C3)C4)n2)c(OC(C)C)cc1C1CCNCC1 | 20 | –
Cc1cc(Nc2ncc(Cl)c(Nc3ccccc3S(=O)(=O)C(C)C)n2)c(OC(C)C)cc1N1CCN(C)CC1 | 18 | –
COc1ccc(CCNc2nc(Nc3cc(C)c(C4CCNCC4)cc3OC(C)C)ncc2Cl)cc1 | 5 | Activity [6]: Toxic; fractional inhibitory concentration index (FICI) [4]: 1.24; Activity [7]: inactive; Activity [8]: inactive
Cc1cc(Nc2ncc(Cl)c(Nc3cc(C(F)(F)F)cc(C(F)(F)F)c3)n2)c(OC(C)C)cc1C1CCNCC1 | 17 | –
Cc1cc(Nc2ncc(Cl)c(NCCc3ccccc3)n2)c(OC(C)C)cc1C1CCNCC1 | 5 | Activity [3]: Non-Toxic; Activity [6]: Non-Toxic; fractional inhibitory concentration index (FICI) [4]: 0.74; Activity [7]: Active; Activity [8]: Active
Cc1cc(Nc2ncc(Cl)c(NCCc3cccs3)n2)c(OC(C)C)cc1C1CCNCC1 | 10 | –
CC(C)S(=O)(=O)c1ccccc1Nc1nc(Nc2ccc(C(N)=O)cc2)ncc1Cl | > 200 | –
Cc1cc(Nc2ncc(Cl)c(N3CCCc4ccccc43)n2)c(OC(C)C)cc1C1CCNCC1 | 20 | –
COc1ccc(-c2cc(Nc3nc(Nc4cc(C)c(C5CCNCC5)cc4OC(C)C)ncc3Cl)ccc2OC)cc1 | 17 | –

Compound | MIC [5] [µM] | further results
CC(C)S(=O)(=O)c1ccccc1Nc1nc(Nc2ccccc2C#N)ncc1Cl | > 200 | –
Cc1cc(Nc2ncc(Cl)c(N[C@H](C)c3ccccc3)n2)c(OC(C)C)cc1C1CCNCC1 | 10 | –
CC(C)S(=O)(=O)c1ccccc1Nc1nc(Nc2ccccc2OCCCN2CCOCC2)ncc1Cl | > 150 | –
Cc1cc(Nc2ncc(Cl)c(Nc3ccc4ccccc4c3)n2)c(OC(C)C)cc1C1CCNCC1 | 10 | –
Cc1cc(Cc2ncc(Cl)c(NCCc3ccc(O)cc3)n2)c(OC(C)C)cc1C1CCNCC1 | 10 | –
Cc1cc(Nc2ncc(Cl)c(Nc3cccc(-c4ccccc4)c3)n2)c(OC(C)C)cc1C1CCNCC1 | 19 | –
Cc1cc(Nc2ncc(Cl)c(Nc3ccccc3S(=O)(=O)C(C)C)n2)c(OC(C)C)cc1N1CCNCC1 | 9 | –
Cc1cc(Nc2ncc(Cl)c(NCCc3ccc(F)cc3)n2)c(OC(C)C)cc1C1CCNCC1 | 10 | –
Cc1cc(NS(=O)(=O)c2ccc(N)cc2)no1 [SULFAMETHOXAZOLE] | 67 | –
Cc1cc(Nc2ncc(Cl)c(Nc3cccc4ccccc34)n2)c(OC(C)C)cc1C1CCNCC1 | 5 | Activity [9]: 0.5 log10RLU; Activity [3]: Non-Toxic; Activity [10]: 2 log10RLU; fractional inhibitory concentration index (FICI) [4]: 0.74; Activity [11]: Non-Toxic
Cc1cc(Nc2ncc(Cl)c(Nc3ccc(C(N)=O)cc3)n2)c(OC(C)C)cc1C1CCNCC1 | 20 | –
Cc1cc(Nc2ncc(Cl)c(NC(C)(C)Cc3ccc4ccccc4c3)n2)c(OC(C)C)cc1C1CCNCC1 | 18 | –
CC(C)S(=O)(=O)c1ccccc1Nc1nc(Nc2ccc(Cl)cc2)ncc1Cl | > 200 | –
CC(C)S(=O)(=O)c1ccccc1Nc1nc(Nc2ccc(C#N)c(F)c2)ncc1Cl | > 200 | –
Cc1cc(Nc2ncc(Cl)c(Nc3ccccc3O)n2)c(OC(C)C)cc1C1CCNCC1 | ≤ 10 | –
Cc1cc(Nc2ncc(Cl)c(NC3CCCCC3)n2)c(OC(C)C)cc1C1CCNCC1 | 11 | –
